According to ChEMBL document CHEMBL1177725, “6-(3,4-dichlorophenyl)-1-[(methyloxy)methyl]-3-azabicyclo[4.1.0]heptane: a new potent and selective triple reuptake inhibitor” (J Med Chem, 2010):
Calls of active or inactive are those of the source. The rule behind the calls is not given here.

Tests used:
[1] = system: Rattus norvegicus; experiment: Increase of extracellular dopamine level in CD rat nucleus accumbens at 3 mg/kg, ip measured up to 180 mins by microdialysis method; format: functional, organism-based; parameters: dose 3 mg/kg
Procedure, shortened: (§1)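 Probes of 2 or 4 mm were perfused with artificial CSF at 1.1 μL/min for 2 h, then dosing was 3 mg/kg ip. Dialysate was collected every 20 min into oxalic acid. NE, DA and 5-HT were measured by HPLC with electrochemical detection and expressed as percent of the mean of three basal samples.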

[2] = system: Rattus norvegicus; experiment: Increase of extracellular serotonin level in CD rat medial […] at 3 mg/kg, ip measured up to 180 mins by microdialysis method; format: functional, organism-based; parameters: dose 3 mg/kg; procedure, shortened: as §1
[3] = system: Rattus norvegicus; experiment: Increase of extracellular norepinephrine level in CD rat medial prefrontal cortex at 3 mg/kg, ip measured up to 180 mins by microdialysis method; format: functional, organism-based; parameters: dose 3 mg/kg; procedure, shortened: as §1
[4] = system: Mus musculus; experiment: Antidepressant like activity in mouse assessed as reduction of immobility time at 3 to 30 mg/kg, po administered 2 hrs before test measured during final 4 mins of the 6 mins session by forced swimming test; format: functional, organism-based
[5] = system: Mus musculus; experiment: Potentiation of 5-hydroxytryptophan-induced stereotypic behavior in po dosed mouse administered 2 hrs before 5-hydroxytryptophan challenge measured for 30 mins; format: functional, organism-based
Procedure, shortened: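 Mice got oral drug 120 min before an ip 5-HTP challenge (100 mg/kg), then sat singly in a perspex box for scoring of stereotyped behaviour. Oral doses were 3, 10 and 30 mg/kg.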

[6] = system: Rattus norvegicus; experiment: Increase of extracellular norepinephrine level in CD rat nucleus accumbens at 3 mg/kg, ip measured up to 180 mins by microdialysis method; format: functional, organism-based; parameters: dose 3 mg/kg; procedure, shortened: as §1
[7] = system: Rattus norvegicus; experiment: Increase of extracellular serotonin level in CD rat nucleus accumbens at 3 mg/kg, ip measured up to 180 mins by microdialysis method; format: functional, organism-based; parameters: dose 3 mg/kg; procedure, shortened: as §1
[8] = system: Rattus norvegicus; experiment: Increase of extracellular dopamine level in CD rat medial prefrontal cortex at 3 mg/kg, ip measured up to 180 mins by microdialysis method; format: functional, organism-based; parameters: dose 3 mg/kg; procedure, shortened: as §1
[9] = Half life in rat; format: ADME, organism-based; details: in vivo
[10] = system: Rattus norvegicus; experiment: Ex vivo SERT occupancy in Sprague-Dawley rat superior coulliculus at 10 mg/kg, po […] by autoradiography; format: functional
[11] = target: Sodium-dependent serotonin transporter (Mus musculus, UniProt Q60857); experiment: Displacement of [3H]-citalopram from SERT in mouse cortex after 2 hrs by liquid scintillation counting
Procedure, shortened: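 Mouse cortex membranes (7 μg protein/well) were incubated 2 h at room temperature with [³H]citalopram, added at 0.25 nM. Test compound came from a 100× DMSO solution. Nonspecific binding was defined with 10 μM fluoxetine (final). Bound ligand was collected by filtration on PEI-presoaked GF/B filters, washed with ice-cold 0.9% NaCl and scintillation counted. A four-parameter logistic fit gave pIC50, converted to pKi by Cheng-Prusoff.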

[12] = target: T1, Cytochrome P450 1A2 (Homo sapiens, UniProt P05177); experiment: Inhibition of human CYP1A2 after 10 mins; format: ADME
T1 sequence (P05177 whole entry): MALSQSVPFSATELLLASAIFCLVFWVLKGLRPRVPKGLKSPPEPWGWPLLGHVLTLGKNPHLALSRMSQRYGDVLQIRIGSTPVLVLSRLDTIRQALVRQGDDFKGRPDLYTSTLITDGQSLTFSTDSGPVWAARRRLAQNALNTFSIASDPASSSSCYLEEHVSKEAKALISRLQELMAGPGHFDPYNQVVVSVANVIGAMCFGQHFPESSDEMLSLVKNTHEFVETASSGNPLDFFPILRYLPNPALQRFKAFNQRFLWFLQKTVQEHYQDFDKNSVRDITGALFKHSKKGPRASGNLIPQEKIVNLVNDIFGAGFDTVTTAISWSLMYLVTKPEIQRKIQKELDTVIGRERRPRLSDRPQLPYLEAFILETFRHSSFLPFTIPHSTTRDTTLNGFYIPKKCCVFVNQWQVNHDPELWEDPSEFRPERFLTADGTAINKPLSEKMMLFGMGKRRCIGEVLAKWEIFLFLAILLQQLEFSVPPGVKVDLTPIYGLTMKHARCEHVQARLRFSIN
Procedure, shortened: (§2)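 Recombinant human CYP bactosomes (0.1 mg/mL) were pre-incubated 10 min at 37 °C in 50 mM phosphate pH 7.4 with compound (0.1–10 μM) and a fluorogenic substrate. Substrates: ethoxyresorufin 0.5 μM (1A2), FCA 50 μM (2C9), BMC 10 μM (2C19), MMC 10 μM (2D6), DEF 1 μM or 7-BQ 25 μM (3A4). Adding an NADPH-regenerating system started the reaction, and metabolite fluorescence was read over 10 min. The IC50 came from rate as percent of control; miconazole served as positive control, with triplicates.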

[13] = target: T2, Sodium-dependent noradrenaline transporter (Homo sapiens, UniProt P23975); experiment: Inhibition of [3H]noradrenalin reuptake at human NET expressed in pig LLCPK cells after 1 hr; format: cell-based
T2 sequence (P23975 whole entry): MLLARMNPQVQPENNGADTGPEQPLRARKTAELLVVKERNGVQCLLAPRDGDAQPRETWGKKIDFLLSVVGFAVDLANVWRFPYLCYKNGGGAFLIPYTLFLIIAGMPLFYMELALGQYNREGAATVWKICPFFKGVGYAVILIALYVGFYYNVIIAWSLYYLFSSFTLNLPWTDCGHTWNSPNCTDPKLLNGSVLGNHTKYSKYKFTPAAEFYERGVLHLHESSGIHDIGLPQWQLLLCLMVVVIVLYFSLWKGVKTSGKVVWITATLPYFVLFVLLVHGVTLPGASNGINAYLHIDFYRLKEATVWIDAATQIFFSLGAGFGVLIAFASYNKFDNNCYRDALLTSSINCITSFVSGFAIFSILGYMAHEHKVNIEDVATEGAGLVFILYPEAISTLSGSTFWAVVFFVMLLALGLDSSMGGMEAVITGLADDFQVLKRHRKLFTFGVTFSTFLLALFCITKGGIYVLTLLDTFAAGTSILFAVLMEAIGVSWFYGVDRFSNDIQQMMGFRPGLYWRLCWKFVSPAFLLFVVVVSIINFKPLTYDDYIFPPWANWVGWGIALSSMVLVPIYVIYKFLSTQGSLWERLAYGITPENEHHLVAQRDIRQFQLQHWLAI
Procedure, shortened: (§3)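 Uptake SPA on stably transfected LLCPK cells with SPA beads (1.5 mg/mL SERT, NET; 2 mg/mL DAT) and 0.02% Pluronic F-127 in 20 mM HEPES, 145 mM NaCl, 5 mM KCl, pH 7.4. Cells/well: SERT 25 000, NET 50 000, DAT 75 000. Started by adding 35 nM [3H]serotonin, 45 nM [3H]noradrenalin or 75 nM [3H]dopamine (solutions added); 1 h, room temperature; four-parameter fit; n = 3.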

[14] = system: Rattus norvegicus; experiment: Ex vivo SERT occupancy in Sprague-Dawley rat cortex at 0.03 mg/kg, po after 1 hr by autoradiography; format: functional
Procedure, shortened: (§4)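 Oral dosing in rats. SERT occupancy was taken from [3H]citalopram binding to brain cortex prepared 1 h after administration.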

[15] = system: Rattus norvegicus; experiment: Ex vivo SERT occupancy in Sprague-Dawley rat substantia nigra at 10 mg/kg, po […] by autoradiography; format: functional
[16] = target: Sodium-dependent noradrenaline transporter (Mus musculus, UniProt O55192); experiment: Displacement of [3H]nisoxetine from NET in mouse brain; format: tissue-based
Sequence of Sodium-dependent noradrenaline transporter (Mus musculus, UniProt O55192) (O55192 whole entry): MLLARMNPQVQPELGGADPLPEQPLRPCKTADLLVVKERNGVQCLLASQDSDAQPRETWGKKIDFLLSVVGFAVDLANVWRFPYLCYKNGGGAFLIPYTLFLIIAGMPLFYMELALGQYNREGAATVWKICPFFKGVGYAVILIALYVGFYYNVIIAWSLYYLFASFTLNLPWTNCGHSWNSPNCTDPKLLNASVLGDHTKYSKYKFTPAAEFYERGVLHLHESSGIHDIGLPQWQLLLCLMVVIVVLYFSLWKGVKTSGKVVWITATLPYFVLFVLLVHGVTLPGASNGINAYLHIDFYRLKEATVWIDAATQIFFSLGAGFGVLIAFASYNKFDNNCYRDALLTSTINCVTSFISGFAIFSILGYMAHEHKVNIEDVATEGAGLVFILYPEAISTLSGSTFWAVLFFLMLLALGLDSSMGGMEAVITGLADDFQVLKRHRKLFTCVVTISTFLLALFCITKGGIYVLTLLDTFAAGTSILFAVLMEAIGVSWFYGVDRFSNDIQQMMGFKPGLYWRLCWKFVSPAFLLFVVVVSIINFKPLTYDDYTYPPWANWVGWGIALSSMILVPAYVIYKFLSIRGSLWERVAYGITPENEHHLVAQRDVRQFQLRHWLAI

[17] = system: Rattus norvegicus; experiment: Ex vivo SERT occupancy in Sprague-Dawley rat cortex at 0.1 mg/kg, po after 1 hr by autoradiography; format: functional
[18] = target: Cytochrome P450 2D6 (Homo sapiens, UniProt P10635); experiment: Inhibition of human CYP2D6 after 10 mins; format: ADME; procedure, shortened: as §2
Sequence of Cytochrome P450 2D6 (P10635 whole entry): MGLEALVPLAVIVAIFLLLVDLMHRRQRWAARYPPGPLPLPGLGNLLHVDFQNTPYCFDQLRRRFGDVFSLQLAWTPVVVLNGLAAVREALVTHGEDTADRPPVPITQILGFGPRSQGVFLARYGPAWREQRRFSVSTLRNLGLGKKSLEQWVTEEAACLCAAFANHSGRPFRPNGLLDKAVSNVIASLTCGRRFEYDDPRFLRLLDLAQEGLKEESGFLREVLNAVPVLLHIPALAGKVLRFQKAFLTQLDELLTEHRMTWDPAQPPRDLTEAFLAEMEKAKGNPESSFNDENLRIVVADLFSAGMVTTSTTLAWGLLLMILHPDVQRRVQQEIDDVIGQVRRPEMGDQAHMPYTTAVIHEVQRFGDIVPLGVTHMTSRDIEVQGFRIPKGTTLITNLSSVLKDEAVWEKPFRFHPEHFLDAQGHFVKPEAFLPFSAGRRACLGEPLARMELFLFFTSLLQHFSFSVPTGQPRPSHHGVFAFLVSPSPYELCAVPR

[19] = target: T3, Sodium-dependent dopamine transporter (Homo sapiens, UniProt Q01959); experiment: Inhibition of [3H]dopamine reuptake at human DAT expressed in pig LLCPK cells after 1 hr; format: cell-based; procedure, shortened: as §3
T3 sequence (Q01959 whole entry): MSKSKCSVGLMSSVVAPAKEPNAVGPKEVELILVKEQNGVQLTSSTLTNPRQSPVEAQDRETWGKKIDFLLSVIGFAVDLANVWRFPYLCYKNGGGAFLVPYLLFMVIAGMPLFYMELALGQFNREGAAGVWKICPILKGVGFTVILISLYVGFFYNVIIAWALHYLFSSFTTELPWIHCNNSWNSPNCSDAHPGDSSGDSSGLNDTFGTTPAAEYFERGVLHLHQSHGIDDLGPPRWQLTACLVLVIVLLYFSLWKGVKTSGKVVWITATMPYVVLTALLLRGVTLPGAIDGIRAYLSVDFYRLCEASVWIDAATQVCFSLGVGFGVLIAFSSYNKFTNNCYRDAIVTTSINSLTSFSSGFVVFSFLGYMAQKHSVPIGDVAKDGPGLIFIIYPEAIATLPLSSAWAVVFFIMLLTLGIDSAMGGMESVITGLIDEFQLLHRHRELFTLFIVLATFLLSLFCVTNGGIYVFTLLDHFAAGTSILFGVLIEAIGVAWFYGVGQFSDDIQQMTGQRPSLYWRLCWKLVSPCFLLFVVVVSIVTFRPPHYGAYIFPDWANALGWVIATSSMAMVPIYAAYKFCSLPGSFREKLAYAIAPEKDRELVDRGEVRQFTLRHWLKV

[20] = target: T3, Sodium-dependent dopamine transporter; experiment: Displacement of [N-methyl-3H]WIN-35428 from human recombinant DAT expressed in pig LLCPK cells after 2 hrs by liquid scintillation counting; format: cell-based
[21] = target: T4, Sodium-dependent serotonin transporter (Homo sapiens, UniProt P31645); experiment: Displacement of [N-methyl-3H]citalopram from human recombinant SERT expressed in pig LLCPK cells after 2 hrs by liquid scintillation counting; format: cell-based
T4 sequence (P31645 whole entry): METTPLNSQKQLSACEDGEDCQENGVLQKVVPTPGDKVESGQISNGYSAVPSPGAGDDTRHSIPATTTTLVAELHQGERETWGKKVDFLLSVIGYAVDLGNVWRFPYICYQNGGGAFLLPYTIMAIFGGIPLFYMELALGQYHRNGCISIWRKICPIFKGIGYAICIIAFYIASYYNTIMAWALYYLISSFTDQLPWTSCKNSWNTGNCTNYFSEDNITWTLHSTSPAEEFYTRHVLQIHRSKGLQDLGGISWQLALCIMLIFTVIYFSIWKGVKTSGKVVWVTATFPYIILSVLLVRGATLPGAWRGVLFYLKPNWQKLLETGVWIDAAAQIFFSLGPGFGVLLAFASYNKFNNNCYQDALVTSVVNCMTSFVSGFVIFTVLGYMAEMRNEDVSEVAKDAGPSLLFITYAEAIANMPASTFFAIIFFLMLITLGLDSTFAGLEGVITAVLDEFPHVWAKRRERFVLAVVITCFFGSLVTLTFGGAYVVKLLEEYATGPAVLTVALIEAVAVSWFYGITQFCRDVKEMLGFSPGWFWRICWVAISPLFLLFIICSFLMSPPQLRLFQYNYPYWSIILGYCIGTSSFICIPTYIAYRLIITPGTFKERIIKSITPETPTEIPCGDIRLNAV

[22] = target: T3, Sodium-dependent dopamine transporter; experiment: Displacement of [3H]WIN-35428 from human recombinant DAT by SPA
Procedure, shortened: (§5)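 SPA binding on BacMam-expressed human transporter membranes (SERT 6, NET 40, DAT 20 μg/mL) with SPA beads (1 mg/mL SERT; 2 mg/mL NET, DAT), 0.02% Pluronic F-127. Radioligands: 3 nM [3H]citalopram (SERT), 10 nM [3H]nisoxetine (NET), 10 nM [3H]WIN-35,428 (DAT). Buffer 20 mM HEPES, 145 mM NaCl, 5 mM KCl, pH 7.4; overnight, room temperature; imager read; four-parameter fit, Cheng-Prusoff pKi.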

[23] = system: Rattus norvegicus; experiment: Ex vivo SERT occupancy in Sprague-Dawley rat dorsal raphe at 10 mg/kg, po […] by autoradiography; format: functional
[24] = Blood clearance in rat; format: ADME, organism-based
[25] = system: Rattus norvegicus; experiment: Ex vivo SERT occupancy in Sprague-Dawley rat cortex at 0.3 mg/kg, po after 1 hr by autoradiography; format: functional; procedure, shortened: as §4
[26] = system: Rattus norvegicus; experiment: Ex vivo SERT occupancy in Sprague-Dawley rat cortex at 10 mg/kg, po after 1 hr by autoradiography; format: functional; procedure, shortened: as §4
[27] = target: Transporter (Rattus norvegicus, UniProt Q63380); experiment: Displacement of [3H]nisoxetine from NET in rat hippocampus after 2 hrs by liquid scintillation counting; format: tissue-based
Procedure, shortened: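 Rat hippocampus membranes (40 μg protein/well), competition filtration binding run as for human recombinant NET: 1.5 nM [3H]nisoxetine, test compound added from 100x DMSO solution, 10 μM desipramine for nonspecific binding. Incubated for 2 h at room temperature, filtered on PEI-presoaked GF/B, and washed with ice-cold 0.9% NaCl. Read by scintillation counting; four-parameter logistic pIC50 converted to pKi by Cheng-Prusoff.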

[28] = system: Rattus norvegicus; experiment: Ex vivo SERT occupancy in Sprague-Dawley rat cortex at 20 mg/kg, po after 1 hr by autoradiography; format: functional; procedure, shortened: as §4
[29] = target: Sodium-dependent dopamine transporter (Mus musculus, UniProt Q61327); experiment: Displacement of [3H]WIN-35428 from DAT in mouse brain; format: tissue-based
Sequence of Sodium-dependent dopamine transporter (Mus musculus, UniProt Q61327) (Q61327 whole entry): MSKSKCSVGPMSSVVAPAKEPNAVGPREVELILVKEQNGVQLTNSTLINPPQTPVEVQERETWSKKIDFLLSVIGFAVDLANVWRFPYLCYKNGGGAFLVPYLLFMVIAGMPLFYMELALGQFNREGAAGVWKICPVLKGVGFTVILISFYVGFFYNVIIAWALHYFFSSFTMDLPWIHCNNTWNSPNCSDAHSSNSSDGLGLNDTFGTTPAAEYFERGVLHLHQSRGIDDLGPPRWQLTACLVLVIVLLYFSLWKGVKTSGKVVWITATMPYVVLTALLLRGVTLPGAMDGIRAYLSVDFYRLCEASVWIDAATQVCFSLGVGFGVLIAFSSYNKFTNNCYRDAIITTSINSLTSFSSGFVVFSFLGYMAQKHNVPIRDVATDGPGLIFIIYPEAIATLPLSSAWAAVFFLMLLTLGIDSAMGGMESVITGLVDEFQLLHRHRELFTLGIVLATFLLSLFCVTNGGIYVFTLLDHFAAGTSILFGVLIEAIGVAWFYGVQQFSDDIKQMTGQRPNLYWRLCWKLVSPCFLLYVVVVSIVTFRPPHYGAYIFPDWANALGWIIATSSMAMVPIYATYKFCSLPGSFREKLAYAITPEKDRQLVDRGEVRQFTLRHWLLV

[30] = Volume of distribution in rat; format: ADME, organism-based; details: in vivo
[31] = target: Cytochrome P450 3A4 (Homo sapiens, UniProt P08684); experiment: Inhibition of human CYP3A4 after 10 mins; format: ADME; procedure, shortened: as §2
[32] = target: T2, Sodium-dependent noradrenaline transporter; experiment: Displacement of [3H]nisoxetine from human recombinant NET by SPA; procedure, shortened: as §5
[33] = system: Rattus norvegicus; experiment: Ex vivo SERT occupancy in Sprague-Dawley rat cortex at 1 mg/kg, po after 1 hr by autoradiography; format: functional; procedure, shortened: as §4
[34] = target: Cytochrome P450 2C19 (Homo sapiens, UniProt P33261); experiment: Inhibition of human CYP2C19 after 10 mins; format: ADME; procedure, shortened: as §2
Sequence of Cytochrome P450 2C19 (P33261 whole entry): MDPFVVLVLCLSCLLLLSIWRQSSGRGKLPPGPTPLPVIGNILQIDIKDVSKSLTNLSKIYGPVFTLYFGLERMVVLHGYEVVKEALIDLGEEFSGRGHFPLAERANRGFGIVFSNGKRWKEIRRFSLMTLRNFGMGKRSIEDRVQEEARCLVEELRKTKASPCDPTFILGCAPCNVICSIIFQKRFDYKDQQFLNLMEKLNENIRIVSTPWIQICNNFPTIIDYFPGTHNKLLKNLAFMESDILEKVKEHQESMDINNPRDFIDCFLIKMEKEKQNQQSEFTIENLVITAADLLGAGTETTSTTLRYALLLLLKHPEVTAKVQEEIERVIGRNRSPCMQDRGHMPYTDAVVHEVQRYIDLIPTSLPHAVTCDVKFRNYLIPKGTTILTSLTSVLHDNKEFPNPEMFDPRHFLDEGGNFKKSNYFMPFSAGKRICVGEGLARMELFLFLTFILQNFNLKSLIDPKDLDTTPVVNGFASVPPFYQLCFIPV

[35] = target: Sodium-dependent dopamine transporter (Rattus norvegicus, UniProt P23977); experiment: Displacement of [3H]WIN-35428 from DAT in rat striatum after 2 hrs by liquid scintillation counting
Sequence of Sodium-dependent dopamine transporter (Rattus norvegicus, UniProt P23977) (P23977 whole entry): as the sequence (Q61327 whole entry) above, with P21S, V57A, S194A, R600H, V619L counted along it

[36] = system: Rattus norvegicus; experiment: Ex vivo SERT occupancy in Sprague-Dawley rat cortex at 3 mg/kg, po after 1 hr by autoradiography; format: functional; procedure, shortened: as §4
[37] = target: T2, Sodium-dependent noradrenaline transporter; experiment: Displacement of [N-methyl-3H]nisoxetine from human recombinant NET expressed in pig LLCPK cells after 2 hrs by liquid scintillation counting; format: cell-based
[38] = target: T4, Sodium-dependent serotonin transporter; experiment: Displacement of [3H]citalopram from human recombinant SERT by SPA; procedure, shortened: as §5
[39] = Ratio of drug level in brain to blood in rat; format: ADME, tissue-based
[40] = target: T4, Sodium-dependent serotonin transporter; experiment: Inhibition of [3H]serotonin reuptake at human SERT expressed in pig LLCPK cells after 1 hr; format: cell-based; procedure, shortened: as §3
[41] = target: Sodium-dependent serotonin transporter (Rattus norvegicus, UniProt P31652); experiment: Displacement of [3H]-citalopram from SERT in rat cortex after 2 hrs by liquid scintillation counting
Sequence of Sodium-dependent serotonin transporter (Rattus norvegicus, UniProt P31652) (P31652 whole entry): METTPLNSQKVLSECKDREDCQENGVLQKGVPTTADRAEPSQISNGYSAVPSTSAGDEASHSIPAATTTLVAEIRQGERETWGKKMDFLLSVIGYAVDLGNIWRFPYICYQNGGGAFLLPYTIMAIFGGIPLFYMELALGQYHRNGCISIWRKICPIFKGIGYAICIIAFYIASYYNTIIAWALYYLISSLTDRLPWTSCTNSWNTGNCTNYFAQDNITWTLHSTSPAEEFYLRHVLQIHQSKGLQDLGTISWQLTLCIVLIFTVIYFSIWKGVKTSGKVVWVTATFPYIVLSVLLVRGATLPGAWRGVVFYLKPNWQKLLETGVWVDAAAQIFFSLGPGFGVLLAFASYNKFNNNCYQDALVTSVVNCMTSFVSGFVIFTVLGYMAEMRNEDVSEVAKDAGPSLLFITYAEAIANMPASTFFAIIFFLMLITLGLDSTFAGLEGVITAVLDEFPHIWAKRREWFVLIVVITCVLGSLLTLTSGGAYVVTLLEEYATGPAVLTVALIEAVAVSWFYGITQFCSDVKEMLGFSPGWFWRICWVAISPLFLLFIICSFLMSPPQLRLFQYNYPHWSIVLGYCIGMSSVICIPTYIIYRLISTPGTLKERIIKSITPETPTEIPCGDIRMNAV

[42] = Oral bioavailability in rat; format: ADME, organism-based; details: in vivo
[43] = system: Rattus norvegicus; experiment: Ex vivo SERT occupancy in Sprague-Dawley rat striatum at 10 mg/kg, po […] by autoradiography; format: functional
[44] = target: Cytochrome P450 2C9 (Homo sapiens, UniProt P11712); experiment: Inhibition of human CYP2C9 after 10 mins; format: ADME; procedure, shortened: as §2

COC[C@@]12CNCC[C@]1(c1ccc(Cl)c(Cl)c1)C2 (relative stereo; 17)
Activity [1]: Active | Activity [2]: Active | Activity [3]: Active | Activity [4]: Active | Activity [5]: Dose-dependent effect | Activity [6]: Active | Activity [7]: Active | Activity [8]: Active

COC[C@@]12CNCC[C@]1(c1ccc(Cl)c(Cl)c1)C2 (relative stereo; 17) [GSK1360707]
half-life [9]: 1.7 h | Activity [10]: >=95% | Ki [11]: 1.58 nM | IC50 [12]: 10000 nM | IC50 [13]: 2 nM | Activity [14]: 4.6% | Activity [15]: >=95% | Ki [16]: 1.58 nM | Activity [17]: 12.6% | IC50 [18]: 3000 nM | IC50 [19]: 2 nM | Ki [20]: 10 nM | Ki [21]: 0.631 nM | Ki [22]: 12 nM | Activity [23]: 87.92% | clearance [24]: 48 mL/min | Activity [25]: 36.3% | Activity [26]: >=95% | Ki [27]: 2.51 nM | Activity [28]: 98.2% | Ki [29]: 10 nM | Vd [30]: 5.8 L/kg | IC50 [31]: 10000 nM | Ki [32]: 12 nM | Activity [33]: 58.2% | IC50 [34]: 10000 nM | Ki [35]: 10 nM | Activity [36]: 82.8% | Ki [37]: 7.94 nM | Ki [38]: 1.05 nM | Kp [39]: 6.3 | IC50 [40]: 3.98 nM | Ki [41]: 1.26 nM | bioavailability [42]: 54% | Activity [43]: >=95% | IC50 [44]: 10000 nM
